From PubChem
An excerpt weighted towards active compounds, which were near 11% of everything screened.
M1 antag: antagonists of rat M1 muscarinic receptor; CHO-M1 cells, Fluo-4 calcium, ACh EC80 antagonist mode; hits give low values; 3.4% of 64,000 active; B-score at 10 µM; AID 628, 2007;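 active = calcium fluorescence response, raw or row-and-column corrected B-score, differing from the plate sample mean either way at a set confidence level, mostly lower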
M1 agonist: M1 muscarinic receptor agonists, primary screen, CHO-M1 cells, Fluo-4 calcium, agonist mode | 3% of 64,000 active | Fluo-4 calcium fluorescence; hits give high values | Muscarinic acetylcholine receptor M1 | AID 626, 2007 | B-score at 10 µM;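 active = fluorescence rise, raw or as B-score row- and column-corrected plate score, outside the 99.7% band of its plate's samples, either direction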
RORA act: activators of orphan receptor RORA, primary screen, cell-based, luminescence; Nuclear receptor ROR-alpha (Homo sapiens), P35398; 1.5% of 65,000 active; activation, % at 10 µM; AID 560, 2006; CHO-K1 Gal4-RORA LBD luciferase reporter; percent increase over mock-subtracted basal signal;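 active = activation above the mean of all tested compounds plus 3 SD, cut at about 49% in these data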;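 note: 0% = DMSO-treated RORA cells and 100% = added signal equal to DMSO minus mock-transfected cells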
Target sequence (P35398 whole entry, looked up, the tested form may be a part): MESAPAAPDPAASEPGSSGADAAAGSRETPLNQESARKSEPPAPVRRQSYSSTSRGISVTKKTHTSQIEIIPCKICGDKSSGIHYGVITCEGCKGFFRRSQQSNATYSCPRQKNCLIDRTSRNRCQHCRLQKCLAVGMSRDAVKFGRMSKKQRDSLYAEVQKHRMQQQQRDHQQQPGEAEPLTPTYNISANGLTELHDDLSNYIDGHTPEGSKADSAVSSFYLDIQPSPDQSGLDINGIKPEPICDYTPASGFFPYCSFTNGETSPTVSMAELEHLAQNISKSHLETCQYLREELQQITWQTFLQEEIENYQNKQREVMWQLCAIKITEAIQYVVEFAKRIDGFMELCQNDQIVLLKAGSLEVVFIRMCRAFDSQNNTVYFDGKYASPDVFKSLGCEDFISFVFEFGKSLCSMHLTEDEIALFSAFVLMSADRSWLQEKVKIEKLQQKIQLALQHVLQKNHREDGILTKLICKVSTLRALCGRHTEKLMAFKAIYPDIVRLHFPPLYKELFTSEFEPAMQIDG
D1 mod: D1 CRE-luciferase signal change, two-sided – cell-based, HEK293 D1, dopamine EC30, D1 allosteric modulator project, primary screen | dopamine EC30 potentiation; actives deviate in either direction | B-score at 10 µM | D(1A) dopamine receptor (Homo sapiens), P21728 | 5.9% of 58,000 active;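 active = luminescence count or its row- and column-corrected plate score outside the 99.7% band of the plate's sample wells, on either side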
Htt clearance: clearance of mutant huntingtin inclusions, primary screen, imaging, HeLa Exon1htt(103Q)mCFP, confocal imaging. aggregate imaging; zero = plate's median compound well. inhibition, % at 1.5 µM. 0.42% of 47,000 active;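 active = inhibition of aggregate fluorescence above about 70%, also judged a hit by eye on the cell image, limit read from the data, passing the limit was not always enough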;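 note: cells exposed to compound for three days before fixation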
SF1 activator: activators of human SF-1, primary screen, cell-based, CHO-K1, Gal4-SF-1 LBD, luciferase luminescence | 1.9% of 65,000 active | AID 522, 2006 | CHO-K1 Gal4-SF-1 LBD luciferase reporter; % increase over DMSO SF-1-specific signal | activation, % at 10 µM | Steroidogenic factor 1 (Homo sapiens), Q13285;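 active = activation above the mean activation of all tested compounds plus 3 SD, cut at about 50% in these data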
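Test system: transient Gal4-SF-1 LBD reporter, CHO-K1; Amount: 4,000 CHO-K1 cells per well; Doses: 10 µM only; Timing: compound exposure 20 h at 37 °C; Signal: luciferase light emission; Read-out basis: percent activation relative to DMSO median and mock-transfected background; Control set: DMSO negative control and −SF1 background wells; Replicates: one test per compound.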
D1 mod confirm: D1 receptor positive allosteric modulators, retest, confirmation, cell-based, HEK293 D1, CRE-luciferase, duplicate. AID 642, 2007. 88% of 2,200 active. luminescence at 10 µM. dopamine EC30 potentiation; hits give high values. shares compounds with D1 mod;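 active = luminescence in either of two replicates above the same-plate mean plus 3 SD of the low-dose dopamine control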
D1 ag no DA: D1 receptor agonism without dopamine, confirmation, mechanism study for D1 allosteric modulator project, cell-based, HEK293 D1, CRE-luciferase, secondary assay 1; 0.8% of 1,900 active; shares compounds with D1 mod; luminescence at 10 µM; luminescence, no dopamine; hits give high values; in the data active = luminescence above about 3900
Isoprot counter: alters isoproterenol CRE-luciferase response in HEK293 cells | shares compounds with D1 mod | HEK293 D1 CRE-luciferase, isoproterenol EC30 counter-screen | calls only at 10 µM | 63% of 2,200 active | AID 647;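 active = luminescence in either replicate above plate mean of wells with a partly effective reference agonist dose plus 3 SD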;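 note: isoproterenol raises cAMP through native beta-adrenoceptor Gs so signal bypasses D1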
Numbers without * were called inactive; i = inactive; / = no result given; + = active, no number.

SMILES	M1 antag	M1 agonist	RORA act	D1 mod	Htt clearance	SF1 activator	D1 mod confirm	D1 ag no DA	Isoprot counter
CCC(=O)n1nc(NCc2ccc(OC)c(OC)c2)nc1NCc1ccc(OC)c(OC)c1	0.0066	0.56	13	6*	/	-8	15072*	/	+
CC(=O)c1cnc(Nc2nc(C)c3cccc(C)c3n2)nc1C	-0.34	-0.63	15	/	/	-22	/	/	/
CCOC(=O)C1CCCN(c2cc(C)nc3cc(-c4ccc(Cl)cc4)nn23)C1 (configuration not stated)	/	/	/	/	-45	/	/	/	/
CCC(C)(C(=O)NC1CCCC1)N(Cc1ccco1)C(=O)c1ccc2c(c1)OCO2 (configuration not stated)	-0.87	0.026	-23	4.9*	43	-23	4332	1468	i
CCOC(=O)N1CCN(C(=O)CSCC(=O)N=c2sc3cc(OC)ccc3n2C)CC1	0.92	-0.054	7	0.42	/	-5	/	/	/
O=C1CC(c2ccccc2)C(C(=O)O)N1 (configuration not stated)	-0.15	0.66	10	15*	-17	-9	4528	/	i
Cc1cccc(CSC2=NCCN2C(=O)c2ccco2)c1	-1.1	0.051	-32	3.8*	-6	-10	9944*	1728	i
COc1ccc(C(=O)Nc2cccc(C(C)=O)c2)cc1OC	-0.2	-2.3	24	/	/	9	/	/	/
CN(C)c1ccc(CN(C)C2CCCCC2)cc1	/	/	/	-1.6	/	/	/	/	/
CC(C)Cc1nc(N2CCN(C(=O)C(C)C)CC2)c(C#N)c2c1CCC2	0.57	2.5	-10	4.5*	/	-15	7400*	1544	i
COc1ccc(CCNC(=O)C2CC(=O)N(c3ccccc3)C2)cc1OC (configuration not stated)	-0.045	-0.27	2	2.9*	-6	7	5376	1464	i
O=C(NCCc1ccccc1)C1CCCN1C(=O)Nc1ccc(F)cc1 (configuration not stated)	0.92	0.72	2	-0.077	/	-24	/	/	/
Cc1nc(N2CCCCC2)c2sc(=S)n(C)c2n1	0.41	0.53	-17	8.2*	2	-11	12412*	27240*	+
COc1ccc(-c2ccc(SCC(=O)N3CCCC3)nn2)cc1OC	0.068	0.27	-9	14*	4	7	25344*	1728	+
CN(c1ccccc1)c1nc(N2CCCC2)nc(-n2ccnc2)n1	-1.3	1.1	-36	4.9*	35	-5	11496*	1580	+
Cc1nc2ccccc2c2oc(C(=O)NCCN3CCN(C)CC3)cc12	-0.69	-0.34	4	2.6*	-22	-10	5656	1600	i
CC1(C)Cc2c(C#N)c(N)sc(=S)c2CS1	0.48	0.44	-8	2.4	/	-5	/	/	/
COc1ccc(-c2cc3nc(C4CCN(C(=O)OC(C)(C)C)CC4)c(C(=O)O)cn3n2)cc1	-2	-0.29	-2	9.2*	48	20	14492*	1632	+
COC(=O)CCc1c(C)c(C#N)c2nc3ccccc3n2c1N1CCCC1	-0.13	-0.65	-7	5.5*	8	1	10456*	/	+
COc1cccc(C2C(C(=O)c3cccs3)=C(O)C(=O)N2CCN(C)C)c1OC (configuration not stated)	-0.99	-0.56	-4	2.5*	26	-4	5748	/	i
CC1CCN(CCc2nc3cc(NC(=O)NC4CCCCC4)ccc3n2C)CC1	/	/	/	/	26	/	/	/	/
COc1ccc(/C(O)=C2\C(=O)C(=O)N(CCCN(C)C)C2c2ccccc2F)cc1Cl (configuration not stated)	0.33	0.21	-14	-0.012	/	-14	/	/	/
Cc1sc2nc(CN(C(=O)NC3CCCCC3)C3CCCCC3)[nH]c(=O)c2c1C	/	/	/	/	39	/	/	/	/
CCOC(=O)C(C)n1cnc2sc3c(c2c1=O)CCC3 (configuration not stated)	-0.017	0.07	2	0.2	3	-4	/	/	/
CCCNC(=O)N1CCC(C(=O)c2cccc(F)c2)CC1	/	/	/	/	-35	/	/	/	/
SMILES	M1 antag	M1 agonist	RORA act	D1 mod	Htt clearance	SF1 activator	D1 mod confirm	D1 ag no DA	Isoprot counter
CCOc1ccc(S(=O)(=O)Nc2ccc3c(c2)OCO3)c2cccnc12	-0.031	0.25	12	4.8*	/	13	9784*	1612	+
CCCn1c(SCC(=O)Nc2sc(C)c(C)c2C(=O)OCC)nc2c1c(=O)n(C)c(=O)n2C	0.043	-0.083	-1	6.5*	-1	6	8860*	1644	i
COc1cc2[nH]c(=O)n(CCCC(=O)N3CC=C(c4ccccc4)CC3)c(=O)c2cc1OC	-1	2.3	0	/	/	3	/	/	/
COCCNC(=O)c1ccc(N(C)S(=O)(=O)c2ccc(OC)c(OC)c2)cc1	0.26	0.3	-18	11*	57	5	14404*	1504	+
COc1ccc(-c2nc(C#N)c(NCc3ccc(C)cc3)o2)cc1OC	0.12	-0.91	-1	2.3	30	4	/	/	/
O=C(c1ccco1)N1CCN(c2nc(C3CC3)nc3sc4c(c23)CCCC4)CC1	0.17	0.79	6	6.9*	/	-16	15256*	1564	i
N#Cc1ccccc1Cn1c(=O)n(Cc2ccc(C(=O)NCc3ccco3)cc2)c(=O)c2sccc21	0.77	-0.45	13	16*	/	10	10644*	1632	+
O=C(Oc1ccc(-c2nnco2)cc1)N1CCCCC1	0.34	-0.036	11	0.76	-44	41	/	/	/
COc1ccc(-c2ccc(SCC(=O)N3CCOCC3)nn2)cc1OC	-0.29	0.11	3	12*	32	29	27680*	1628	+
CC(C)(C)n1nnnc1C(c1cccs1)N1CCCc2ccccc21 (configuration not stated)	-0.18	0.44	15	-0.12	-11	-22	/	/	/
